Assay results reported in ChEMBL document CHEMBL2311348, “The extremo-α-carbonic anhydrase (CA) from Sulfurihydrogenibium azorense, the fastest CA known, is highly activated by amino acids and amines” (Bioorg Med Chem Lett, 2013).

Columns and labels:
[1] = test system: Sulfurihydrogenibium yellowstonense; experiment: Activation of Sulfurihydrogenibium yellowstonense recombinant CA by stopped flow CO2 hydrase method
[2] = test system: Sulfurihydrogenibium azorense; experiment: Activation of Sulfurihydrogenibium azorense recombinant alpha carbonic anhydrase by stopped flow CO2 hydrase method
In short: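 Full-length recombinant enzyme in a stopped-flow CO2 hydration assay at 25 °C: 0.2 mM phenol red read at its absorbance maximum, 10 mM Hepes pH 7.5, 0.1 M NaClO4, 10 s traces, CO2 1.7–17 mM. Activators were diluted from 10 mM water stocks down to 0.001 µM and preincubated with enzyme for 15 min at room temperature. Uncatalyzed rates were subtracted. kcat was measured at 10 µM activator. KA came from a steady-state equation, mean of ≥3 determinations.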

N[C@@H](Cc1c[nH]c2ccccc12)C(=O)O
KA [1]: 0.007 µM | KA [2]: 0.023 µM

NCCN1CCOCC1
KA [1]: 0.1 µM | KA [2]: 1.15 µM

NCCN1CCNCC1
KA [1]: 0.09 µM | KA [2]: 0.076 µM

CNC[C@@H](O)c1ccc(O)c(O)c1
KA [1]: 0.68 µM | KA [2]: 0.074 µM

N[C@H](Cc1c[nH]cn1)C(=O)O
KA [1]: 0.012 µM | KA [2]: 0.09 µM

N[C@H](Cc1ccc(O)cc1)C(=O)O
KA [1]: 0.83 µM | KA [2]: 0.11 µM

N[C@@H](Cc1ccc(O)c(O)c1)C(=O)O
KA [1]: 0.09 µM | KA [2]: 0.004 µM

NCCc1c[nH]c2ccc(O)cc12
KA [1]: 0.021 µM | KA [2]: 0.007 µM

N[C@@H](Cc1ccc(O)cc1)C(=O)O
KA [1]: 0.001 µM | KA [2]: 0.052 µM

N[C@H](Cc1ccc(O)c(O)c1)C(=O)O
KA [1]: 0.43 µM | KA [2]: 0.89 µM

Nc1ccc(C[C@H](N)C(=O)O)cc1
KA [1]: 0.97 µM | KA [2]: 0.09 µM

NCc1ccccn1
KA [1]: 0.1 µM | KA [2]: 0.081 µM

N[C@H](Cc1c[nH]c2ccccc12)C(=O)O
KA [1]: 0.002 µM | KA [2]: 0.003 µM

NCCc1c[nH]cn1
KA [1]: 0.08 µM | KA [2]: 0.1 µM

NCCc1ccc(O)c(O)c1
KA [1]: 0.037 µM | KA [2]: 0.011 µM

NCCc1ccccn1
KA [1]: 0.33 µM | KA [2]: 0.34 µM

N[C@@H](Cc1c[nH]cn1)C(=O)O
KA [1]: 0.11 µM | KA [2]: 0.071 µM
